Experimental data from different studies.
FGFR3 G697C: Fibroblast growth factor receptor 3 (FGFR3, Homo sapiens, UniProt P22607, G697C)
FGFR3: Fibroblast growth factor receptor 3 (FGFR3, Homo sapiens, UniProt P22607)

Structure (SMILES)	target	assay	setting	remaining binding [%]
C[C@@H](c1ccc(-n2cnc3c(N)ncnc32)cc1)N1CCc2nn(C)c(Cc3ccccc3)c2C1=O	FGFR3 G697C	binding, competition with immobilised ligand	0.1 µM	96
C[C@H]1CCN(c2nccc(-c3cnn4ncccc34)n2)C1	FGFR3	binding	1 µM	100
O=C(c1ccc(Nc2ncc(Cl)c(-c3ccc(Cl)s3)n2)cc1)N1CCC(N2CCCC2)CC1	FGFR3 G697C	binding, competition with immobilised ligand	1 µM	4.9
COc1cnc(Nc2cccc(S(N)(=O)=O)c2)nc1N1CCN(c2ccccc2)C(=O)C1	FGFR3	binding, competition with immobilised ligand	1 µM	100
CSc1cccnc1N1CCN(Cc2nc3ccccc3[nH]2)CC1	FGFR3 G697C	cell-free assay, competition with immobilised ligand	1 µM	100
c1cnn2ncc(-c3ccnc(N4CCC45COC5)n3)c2c1	FGFR3	binding	1 µM	100
CN1CCN(c2ccc(Nc3nccc(-c4cccc([N+](=O)[O-])c4)n3)cc2C(F)(F)F)CC1	FGFR3 G697C	binding	10 µM	63
CC1CCCN1c1nccc(-c2cnn3ncccc23)n1 (stereo not drawn)	FGFR3 G697C	binding	1 µM	86
COc1ccc2cc(OCC3(C(=O)O)CN(C(=O)c4ccc(F)cc4)C3)ccc2c1	FGFR3	cell-free assay, competition with immobilised ligand	1 µM	100
FC(F)(F)Oc1cccc(-c2cnc3ccc(-c4ccncc4)nn23)c1	FGFR3	cell-free assay, competition with immobilised ligand	5 µM	86
C=CC(=O)N1CCC(C(=O)NCC(=O)N2CCN(c3nc(-c4cnc(N)nc4C(F)F)nc(N4CCOCC4)n3)CC2)CC1	FGFR3 G697C	binding, competition with immobilised ligand	1 µM	99
CN(C)c1nccc(-c2cnn3ncccc23)n1	FGFR3 G697C	binding	1 µM	65
N#Cc1ccccc1CSc1nnc2c(n1)[nH]c1ccccc12	FGFR3	binding, competition with immobilised ligand	10 µM	88
Cn1nc(C(=O)NCc2ccc(C(=O)O)cc2)cc1-c1ccc2[nH]ccc2c1	FGFR3 G697C	cell-free assay, competition with immobilised ligand	0.1 µM	82
O=C(NCCCN1CCOCC1)c1ccc(Nc2ncc(Cl)c(-c3ccc(Cl)s3)n2)cc1	FGFR3 G697C	binding, competition with immobilised ligand	1 µM	32
Nc1ncc2c(n1)-c1c([nH]c3ccc(C#CC4CC4)cc13)CCCC2	FGFR3 G697C	binding, competition with immobilised ligand	1 µM	100
O=C(c1ccc(Nc2ncc(Cl)c(-c3cc4ccccc4s3)n2)cc1)N1CCC(N2CCCC2)CC1	FGFR3 G697C	binding, competition with immobilised ligand	1 µM	34
O=C(Nc1c[nH]nc1C(=O)NC1CCNCC1)c1cc(F)cc(F)c1	FGFR3 G697C	binding, competition with immobilised ligand	1 µM	100

Structure (SMILES)	target	assay	setting	remaining binding [%]
CS(=O)(=O)c1cc(C2(NC(=O)c3cncc4c3cnn4-c3ccc(F)cc3)CC2)ccn1	FGFR3	cell-free assay, competition with immobilised ligand	1 µM	100
CNC(=O)[C@@H]1CC[C@@H](n2c(-c3ccc4cnccc4c3)nc3ccc(C(=O)NCc4cccc(C(N)=O)c4)cc32)C1	FGFR3	binding, competition with immobilised ligand	1 µM	100
N[C@@H]1CCN(c2nccc(-c3cnn4ncccc34)n2)C1	FGFR3 G697C	binding	1 µM	100
Cc1cnc(Nc2ccc(C(=O)N3CCC(N4CCCC4)CC3)cc2)nc1-c1cc2ccccc2s1	FGFR3 G697C	binding, competition with immobilised ligand	1 µM	16
COc1cnc(Nc2cccc(S(N)(=O)=O)c2)nc1N1CCN(c2ccccc2)CC1	FGFR3	binding, competition with immobilised ligand	1 µM	98
c1cncc(-c2cccc(Nc3nccc(NC4CCCCC4)n3)c2)c1	FGFR3 G697C	binding, competition with immobilised ligand	10 µM	51
Cc1cnn2ncc(-c3ccnc(N(C)C)n3)c2c1	FGFR3	binding	1 µM	100
CCCOc1ccc([C@H]2[C@H](C(=O)O)[C@@H](c3ccc4c(c3)OCO4)CN2CC(=O)Nc2c(CC)cccc2CC)cc1	FGFR3 G697C	cell-free assay, competition with immobilised ligand	1 µM	85
O=C(c1ccc(Nc2nccc(-c3cc4ccccc4s3)n2)cc1)N1CCC(N2CCCC2)CC1	FGFR3 G697C	binding, competition with immobilised ligand	1 µM	77
CCC(=O)N[C@H]1CC[C@@H](C(=O)N(C)c2ccc(-c3nc4ccccc4o3)cc2)C1	FGFR3 G697C	cell-free assay, competition with immobilised ligand	1 µM	100
O=C(NCCCN1CCOCC1)c1ccc(Nc2nccc(-c3cc4ccccc4s3)n2)cc1	FGFR3 G697C	binding, competition with immobilised ligand	1 µM	79
C[C@@H](c1cccc(C#N)c1)n1cc(Cl)cc(C(N)=O)c1=N	FGFR3 G697C	cell-free assay, competition with immobilised ligand	1 µM	79
COc1ncc2cc3ccccc3nc2c1C#N	FGFR3 G697C	cell-free assay, competition with immobilised ligand	5 µM	96
CN(C)C(=O)Cn1cc(-c2nc([C@@](C)(c3ccc(-c4cnc(N)nc4)cc3)C3CC3)no2)cn1	FGFR3 G697C	cell-free assay, competition with immobilised ligand	1 µM	89
F[C@@H]1CCN(c2nccc(-c3cnn4ncccc34)n2)C1	FGFR3 G697C	binding	1 µM	79
O=C(NCC1CCOCC1)c1n[nH]cc1NC(=O)c1c(F)cccc1F	FGFR3 G697C	binding, competition with immobilised ligand	1 µM	100
C[C@@H]1CN(c2ccc3ncc(-c4ccc5[nH]nc(C6CC6)c5c4)n3n2)C[C@H](C)O1	FGFR3	binding, competition with immobilised ligand	0.5 µM	100
CCN1CCN(Cc2ccc(C(=O)Nc3ccc(C)c(Oc4ccc5c(c4)CC(=O)N5)c3)cc2C(F)(F)F)CC1	FGFR3 G697C	binding, competition with immobilised ligand	1 µM	88
